The values below come from ChEMBL document CHEMBL3779892, “Increasing the binding affinity of VEGFR-2 inhibitors by extending their hydrophobic interaction with the active site: Design, synthesis and biological evaluation of 1-substituted-4-(4-methoxybenzyl)phthalazine derivatives” (Eur J Med Chem, 2016).

Holding throughout (assay type): functional
The test system of assay [1] is CCRF-CEM. Nature of the assay: Growth inhibition of human CCRF-CEM cells at 10 uM after 48 hrs by sulforhodamine B assay. The note with it: read-out: GI. The method in brief:
(§1)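 Run at NCI on the 60-line panel. Cells grown in RPMI 1640 with 5% FBS and 2 mM L-glutamine, plated at 5000–40,000 cells/well by doubling time, and held 24 h at 37 °C before dosing. Drug (DMSO stock) given at a single final 10 µM in triplicate wells for 48 h. Adherent cells fixed with cold TCA (10% final), suspension cells with 16% TCA. SRB stain read at 515 nm. Percent growth from Tz, C and Ti.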
(In SRB staining, fixed cells bind dye roughly in proportion to their protein.)

Assay [2] can be described thus: Growth inhibition of human MOLT4 cells at 10 uM after 48 hrs by sulforhodamine B assay. The settings on record: MOLT-4, 48 h, read-out: GI. The gist of the method: as §1
In assay [3] the test system is SR. Nature of the assay: Growth inhibition of human SR cells at 10 uM after 48 hrs by sulforhodamine B assay. The settings on record: read-out: GI. The gist of the method: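 NCI-60 screen. Cells were grown in RPMI 1640 with 5% FBS and 2 mM L-glutamine, plated at 5000–40,000 cells/well and held 24 h at 37 °C, 5% CO2. Single 10 µM final dose from DMSO stock, triplicate wells, 48 h. Settled cells were fixed with 80% TCA (16% final) and stained with 0.4% SRB. Dye was solubilized in 10 mM Tris and read at 515 nm. Growth was calculated against time-zero and untreated wells.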

Assay [4] deals with A549. Nature of the assay: Growth inhibition of human A549 cells at 10 uM after 48 hrs by sulforhodamine B assay. The settings on record: A549, 48 h, read-out: GI. The method in brief: as §1
Assay [5] in a line: Growth inhibition of human HOP62 cells at 10 uM after 48 hrs by sulforhodamine B assay. The note with it: HOP-62, 48 h, read-out: GI. The method in brief: as §1
Assay [6] can be described thus: Growth inhibition of human HCC2998 cells at 10 uM after 48 hrs by sulforhodamine B assay. The settings on record: HCC 2998, 48 h, read-out: GI. The method in brief:
as §1

Assay [7] is described as follows: Growth inhibition of human HCT116 cells at 10 uM after 48 hrs by sulforhodamine B assay. The settings on record: HCT-116, 48 h, read-out: GI. The method in brief:
as §1

Assay [8] in a line: Growth inhibition of human SW620 cells at 10 uM after 48 hrs by sulforhodamine B assay. The note with it: SW-620, 48 h, read-out: GI. The method in brief:
(§2)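 NCI-60 panel, adherent cells grown in RPMI 1640 with 5% FBS and 2 mM L-glutamine, plated at 5000–40,000 cells/well and preincubated 24 h at 37 °C, 5% CO2. 10 µM final compound from DMSO stock, triplicate wells, 48 h. Fixed with cold TCA (10% final, 60 min, 4 °C) and stained with 0.4% SRB. Absorbance read at 515 nm; growth calculated against time-zero and control wells.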

Assay [9] can be described thus: Growth inhibition of human SF539 cells at 10 uM after 48 hrs by sulforhodamine B assay. The settings on record: SF-539, 48 h, read-out: GI. The gist of the method: as §1
Assay [10] concerns M14. As to the kind of experiment: Growth inhibition of human M14 cells at 10 uM after 48 hrs by sulforhodamine B assay. The note with it: M14, 48 h, read-out: GI. The gist of the method: as §1
Assay [11] deals with MDA-MB-435. Nature of the assay: Growth inhibition of human MDA-MB-435 cells at 10 uM after 48 hrs by sulforhodamine B assay. The note with it: MDA-MB-435, 48 h, read-out: GI. The gist of the method: as §1
In assay [12] the test system is SK-MEL-28. As to the kind of experiment: Growth inhibition of human SK-MEL-28 cells at 10 uM after 48 hrs by sulforhodamine B assay. The settings on record: SK-MEL-28, 48 h, read-out: GI. The method in brief:
as §1

Assay [13] is described as follows: Growth inhibition of human UACC257 cells at 10 uM after 48 hrs by sulforhodamine B assay. The settings on record: UACC-257, 48 h, read-out: GI. The method in brief: as §2
Assay [14] can be described thus: Growth inhibition of human UACC62 cells at 10 uM after 48 hrs by sulforhodamine B assay. The note with it: UACC-62, 48 h, read-out: GI. The method in brief:
as §2

A short description of assay [15]: Growth inhibition of human SKOV3 cells at 10 uM after 48 hrs by sulforhodamine B assay. The settings on record: SK-OV-3, 48 h, read-out: GI. The gist of the method: as §1
A short description of assay [16]: Growth inhibition of human Caki1 cells at 10 uM after 48 hrs by sulforhodamine B assay. The note with it: CAKI-1, 48 h, read-out: GI. The method in brief: as §1
A short description of assay [17]: Growth inhibition of human RXF393 cells at 10 uM after 48 hrs by sulforhodamine B assay. The settings on record: RXF 393, 48 h, read-out: GI. The method in brief:
as §1

For assay [18], the system named is SN12C. Nature of the assay: Growth inhibition of human SN12C cells at 10 uM after 48 hrs by sulforhodamine B assay. The settings on record: read-out: GI. The method in brief:
as §1

Assay [19] is described as follows: Growth inhibition of human TK10 cells at 10 uM after 48 hrs by sulforhodamine B assay. The note with it: TK-10, 48 h, read-out: GI. The method in brief: as §2
Assay [20] can be described thus: Growth inhibition of human PC3 cells at 10 uM after 48 hrs by sulforhodamine B assay. The note with it: PC-3, 48 h, read-out: GI. The method in brief:
as §1

The nature of assay [21]: Growth inhibition of human Hs 578T cells at 10 uM after 48 hrs by sulforhodamine B assay. The settings on record: read-out: GI. The gist of the method:
as §1

Take `COc1ccc(Cc2nnc(Nc3cccc(OC)c3)c3ccccc23)cc1`: the inhibition of growth at 10 µM is under 30% in [1]; under 30% in [2]; 35% in [3]; under 30% in assay [4]; 35% in [5]; under 30% in assay [6]. Further, the inhibition of growth at 10 µM in assay [7] was 40%; in assay [8] it was under 30%; in assay [9] it was under 30%; in assay [10] it was under 30%; in assay [11], under 30%; in assay [12] it was under 30%. Further, the inhibition of growth at 10 µM is under 30% in [13]; under 30% in assay [14]; under 30% in [15]; under 30% in assay [16]; 32% in [17]; under 30% in assay [18]. Besides, the inhibition of growth at 10 µM in assay [19] is under 30%; in [20], 30%; in assay [21] it was under 30%.

Take `COc1ccc(Cc2nnc(Nc3ccc(NC(=O)Nc4ccccc4)cc3)c3ccccc23)cc1`: the inhibition of growth at 10 µM in assay [1] is 34%; in [2], 30%; in assay [3] it was under 30%; in assay [4], under 30%; in [5], under 30%; in assay [6], under 30%. Further, the inhibition of growth at 10 µM is 35% in assay [7]; under 30% in [8]; under 30% in assay [9]; under 30% in assay [10]; under 30% in assay [11]; under 30% in [12]. The inhibition of growth at 10 µM in [13] is under 30%; in [14] it was under 30%; in assay [15], under 30%; in [16] it was under 30%; in [17], 49%; in [18] it was under 30%. For the same molecule, the inhibition of growth at 10 µM was under 30% in [19], 30% in assay [20] and 33% in assay [21].

Regarding `COc1ccc(Cc2nnc(Nc3ccc(NC(=O)Nc4cccc(C(F)(F)F)c4)cc3)c3ccccc23)cc1`, the inhibition of growth at 10 µM in assay [1] is 35%; in assay [2], 37%; in assay [3] it was 34%; in [4], 35%; in assay [5], under 30%; in assay [6], under 30%. The inhibition of growth at 10 µM was 42% in [7]; under 30% in assay [8]; under 30% in assay [9]; 30% in assay [10]; under 30% in assay [11]; under 30% in assay [12]. Besides, the inhibition of growth at 10 µM was under 30% in assay [13]; under 30% in assay [14]; under 30% in assay [15]; under 30% in [16]; 50% in [17]; under 30% in assay [18]. Further, the inhibition of growth at 10 µM is under 30% in assay [19], 36% in assay [20] and 34% in [21].

As to `COc1ccc(Cc2nnc(Nc3ccc(OC)cc3)c3ccccc23)cc1`, the inhibition of growth at 10 µM in assay [1] is under 30%; in [2] it was 31%; in assay [3], 34%; in assay [4] it was under 30%; in assay [5], under 30%; in [6], under 30%. The inhibition of growth at 10 µM in [7] is 34%; in assay [8], under 30%; in assay [9], under 30%; in [10] it was under 30%; in [11], under 30%; in [12] it was under 30%. Further, the inhibition of growth at 10 µM in [13] is under 30%; in assay [14], 34%; in assay [15] it was under 30%; in assay [16] it was under 30%; in [17], under 30%; in assay [18], 34%. Further, the inhibition of growth at 10 µM in assay [19], in [20] and in assay [21] was under 30% each time.

In the case of `COc1ccc(Cc2nnc(Nc3ccc(NC(=O)Nc4ccc(C#N)cc4)cc3)c3ccccc23)cc1`, the inhibition of growth at 10 µM in assay [1] was 47%; in assay [2] it was 56%; in [3], 43%; in assay [4] it was 36%; in assay [5] it was 33%; in [6], under 30%. The inhibition of growth at 10 µM in [7] was 44%; in assay [8] it was under 30%; in assay [9], 67%; in assay [10], 35%; in [11] it was under 30%; in assay [12], 45%. Further, the inhibition of growth at 10 µM is under 30% in assay [13]; under 30% in assay [14]; 37% in assay [15]; under 30% in assay [16]; 110% in assay [17]; under 30% in assay [18]. The inhibition of growth at 10 µM is under 30% in [19], 41% in [20] and 105% in [21].

Turning to `COc1ccc(Cc2nnc(Nc3ccc(NC(=O)Nc4ccccc4Cl)cc3)c3ccccc23)cc1`, the inhibition of growth at 10 µM in assay [1], in [2], in assay [3], in [4], in assay [5] and in assay [6] was under 30% throughout. Also, the inhibition of growth at 10 µM in assay [7], in assay [8], in assay [9], in assay [10], in [11] and in assay [12] was under 30% each time. In addition, the inhibition of growth at 10 µM in assay [13] is under 30%; in assay [14] it was under 30%; in [15] it was under 30%; in assay [16], under 30%; in assay [17] it was 48%; in assay [18], under 30%. Moreover, the inhibition of growth at 10 µM in [19], in assay [20] and in [21] was under 30% in each case.
